Activity calls are given as the source filed them. The rule behind the calls is not given here.
How the values were obtained:
[1] = target: T1, Prothrombin (Homo sapiens, UniProt P00734); experiment: Partial allosteric inhibition of human thrombin at 300 uM using spectrozyme TH as substrate pretreated for 10 mins followed by substrate addition by spectrophotometric method relative to control
[2] = target: T1, Prothrombin; experiment: Partial allosteric inhibition of human thrombin using spectrozyme TH as substrate pretreated for 10 mins followed by substrate addition by spectrophotometric method
Outline: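 Chromogenic substrate hydrolysis by thrombin read spectrophotometrically in 20 mM Tris-HCl pH 7.4 with […], 100 mM NaCl and 0.1% PEG 8000 at 25 °C. Sigmoidal fits gave IC50 and efficacy (ΔY). Errors ±1 S.E.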

[3] = target: T1, Prothrombin; experiment: Partial allosteric inhibition of human thrombin at 500 uM using spectrozyme TH as substrate pretreated for 10 mins followed by substrate addition by spectrophotometric method relative to control
[4] = tested on: CCOC(=O)c1c(C)oc2cc(OCc3ccccc3)c(OCc3oc4cc(OCC5CCCCC5)c(OS(=O)(=O)O)cc4c3C(=O)OCC)cc12; experiment: Mixed-type inhibition of human thrombin assessed as substrate Km at 1 uM using varying levels of spectrozyme TH as substrate measured after 10 mins by Michaelis-Menten plot analysis (reference value: 8.6 +/- 2.8 uM)
[5] = tested on: CCOC(=O)c1c(C)oc2cc(OCc3ccccc3)c(OCc3oc4cc(OCC5CCCCC5)c(OS(=O)(=O)O)cc4c3C(=O)OCC)cc12; experiment: Mixed-type inhibition of human thrombin assessed as substrate Km at 2 uM using varying levels of spectrozyme TH as substrate measured after 10 mins by Michaelis-Menten plot analysis (reference value: 8.6 +/- 2.8 uM)
[6] = tested on: CCOC(=O)c1c(C)oc2cc(OCc3ccccc3)c(OCc3oc4cc(OCC5CCCCC5)c(OS(=O)(=O)O)cc4c3C(=O)OCC)cc12; experiment: Mixed-type inhibition of human thrombin assessed as substrate Vmax at 2 uM using varying levels of spectrozyme TH as substrate measured after 10 mins by Michaelis-Menten plot analysis (reference value: 48.2 +/- 2.8 mAU/min)
[7] = tested on: CCOC(=O)c1c(C)oc2cc(OCc3ccccc3)c(OCc3oc4cc(OCC5CCCCC5)c(OS(=O)(=O)O)cc4c3C(=O)OCC)cc12; experiment: Mixed-type inhibition of human thrombin assessed as substrate Vmax at 1 uM using varying levels of spectrozyme TH as substrate measured after 10 mins by Michaelis-Menten plot analysis (reference value: 48.2 +/- 2.8 mAU/min)
[8] = tested on: CCOC(=O)c1c(C)oc2cc(OCCc3ccccc3)c(OCc3oc4cc(OC)c(OS(=O)(=O)O)cc4c3C(=O)OCC)cc12; experiment: Non competitive inhibition of human thrombin assessed as substrate Vmax at 10 uM using varying levels of spectrozyme TH as substrate measured after 10 mins by Michaelis-Menten plot analysis (reference value: 51.0 +/- 2.8 mAU/min)
[9] = tested on: CCOC(=O)c1c(C)oc2cc(OCCc3ccccc3)c(OCc3oc4cc(OC)c(OS(=O)(=O)O)cc4c3C(=O)OCC)cc12; experiment: Non competitive inhibition of human thrombin assessed as substrate Vmax at 1 uM using varying levels of spectrozyme TH as substrate measured after 10 mins by Michaelis-Menten plot analysis (reference value: 51.0 +/- 2.8 mAU/min)
[10] = tested on: CCOC(=O)c1c(C)oc2cc(OCc3ccccc3)c(OCc3oc4cc(OCC5CCCCC5)c(OS(=O)(=O)O)cc4c3C(=O)OCC)cc12; experiment: Mixed-type inhibition of human thrombin assessed as substrate Km at 40 uM using varying levels of spectrozyme TH as substrate measured after 10 mins by Michaelis-Menten plot analysis (reference value: 8.6 +/- 2.8 uM)
[11] = tested on: CCOC(=O)c1c(C)oc2cc(OCCc3ccccc3)c(OCc3oc4cc(OC)c(OS(=O)(=O)O)cc4c3C(=O)OCC)cc12; experiment: Non competitive inhibition of human thrombin assessed as substrate Km at 1 uM using varying levels of spectrozyme TH as substrate measured after 10 mins by Michaelis-Menten plot analysis (reference value: 9.3 +/- 2.8 uM)
[12] = tested on: CCOC(=O)c1c(C)oc2cc(OCCc3ccccc3)c(OCc3oc4cc(OC)c(OS(=O)(=O)O)cc4c3C(=O)OCC)cc12; experiment: Non competitive inhibition of human thrombin assessed as substrate Km at 10 uM using varying levels of spectrozyme TH as substrate measured after 10 mins by Michaelis-Menten plot analysis (reference value: 9.3 +/- 2.8 uM)
[13] = tested on: CCOC(=O)c1c(C)oc2cc(OCCc3ccccc3)c(OCc3oc4cc(OC)c(OS(=O)(=O)O)cc4c3C(=O)OCC)cc12; experiment: Non competitive inhibition of human thrombin assessed as substrate Km at 2 uM using varying levels of spectrozyme TH as substrate measured after 10 mins by Michaelis-Menten plot analysis (reference value: 9.3 +/- 2.8 uM)
[14] = tested on: CCOC(=O)c1c(C)oc2cc(OCc3ccccc3)c(OCc3oc4cc(OCC5CCCCC5)c(OS(=O)(=O)O)cc4c3C(=O)OCC)cc12; experiment: Mixed-type inhibition of human thrombin assessed as substrate Vmax at 40 uM using varying levels of spectrozyme TH as substrate measured after 10 mins by Michaelis-Menten plot analysis (reference value: 48.2 +/- 2.8 mAU/min)
[15] = tested on: CCOC(=O)c1c(C)oc2cc(OCc3ccccc3)c(OCc3oc4cc(OCC5CCCCC5)c(OS(=O)(=O)O)cc4c3C(=O)OCC)cc12; experiment: Mixed-type inhibition of human thrombin assessed as substrate Km at 10 uM using varying levels of spectrozyme TH as substrate measured after 10 mins by Michaelis-Menten plot analysis (reference value: 8.6 +/- 2.8 uM)
[16] = tested on: CCOC(=O)c1c(C)oc2cc(OCCc3ccccc3)c(OCc3oc4cc(OC)c(OS(=O)(=O)O)cc4c3C(=O)OCC)cc12; experiment: Non competitive inhibition of human thrombin assessed as substrate Km at 40 uM using varying levels of spectrozyme TH as substrate measured after 10 mins by Michaelis-Menten plot analysis (reference value: 9.3 +/- 2.8 uM)
[17] = tested on: CCOC(=O)c1c(C)oc2cc(OCc3ccccc3)c(OCc3oc4cc(OCC5CCCCC5)c(OS(=O)(=O)O)cc4c3C(=O)OCC)cc12; experiment: Mixed-type inhibition of human thrombin assessed as substrate Vmax at 10 uM using varying levels of spectrozyme TH as substrate measured after 10 mins by Michaelis-Menten plot analysis (reference value: 48.2 +/- 2.8 mAU/min)
[18] = tested on: CCOC(=O)c1c(C)oc2cc(OCCc3ccccc3)c(OCc3oc4cc(OC)c(OS(=O)(=O)O)cc4c3C(=O)OCC)cc12; experiment: Non competitive inhibition of human thrombin assessed as substrate Vmax at 40 uM using varying levels of spectrozyme TH as substrate measured after 10 mins by Michaelis-Menten plot analysis (reference value: 51.0 +/- 2.8 mAU/min)

Molecule: CCOC(=O)c1c(C)oc2cc(OC)c(OCc3oc4cc(OCC5CCCCC5)c(OS(=O)(=O)O)cc4c3C(=O)OCC)cc12
- inhibition [1]: > 50%
- Efficacy [2]: 77%
- IC50 [2]: 3.8 µM

Molecule: CCOC(=O)c1c(C)oc2cc(OCc3cccc(OS(=O)(=O)O)c3)c(OS(=O)(=O)O)cc12
- inhibition [3]: > 50%
- IC50 [2]: > 500 µM

Molecule: CCOC(=O)c1c(C)oc2cc(OCc3ccccc3)c(OCc3cccc(S(=O)(=O)O)c3)cc12
- inhibition [3]: > 50%
- IC50 [2]: > 500 µM

Molecule: CCOC(=O)c1c(C)oc2cc(OCC3CCCCC3)c(OS(=O)(=O)O)cc12
- inhibition [3]: > 50%
- IC50 [2]: > 500 µM

Molecule: COc1cc2oc(C)c(C(=O)OCCOS(=O)(=O)O)c2cc1OS(=O)(=O)O
- inhibition [3]: > 50%
- IC50 [2]: > 500 µM

Molecule: CCOC(=O)c1c(C)oc2cc(OCc3ccc(OC(C)C)cc3)c(OCc3oc4cc(OC)c(OS(=O)(=O)O)cc4c3C(=O)OCC)cc12
- inhibition [1]: > 50%
- Efficacy [2]: 74%
- IC50 [2]: 2.3 µM

Molecule: CCOC(=O)c1c(C)oc2cc(OCc3ccccc3)c(OCc3oc4cc(OC)c(OS(=O)(=O)O)cc4c3C(=O)OCCOS(=O)(=O)O)cc12
- inhibition [1]: > 50%
- Efficacy [2]: 74%
- IC50 [2]: 14 µM

Molecule: CCCOC(=O)c1c(COc2cc3c(C(=O)OCc4ccccc4)c(C)oc3cc2OC)oc2cc(OC)c(OS(=O)(=O)O)cc12
- inhibition [1]: > 50%
- Efficacy [2]: 68%
- IC50 [2]: 4.9 µM

Molecule: CCOC(=O)c1c(COc2cc3c(C(=O)OCCc4ccccc4)c(C)oc3cc2OC)oc2cc(OC)c(OS(=O)(=O)O)cc12
- inhibition [1]: > 50%
- Efficacy [2]: 58%
- IC50 [2]: 3.2 µM

Molecule: CCOC(=O)c1c(C)oc2cc(OCc3ccccc3)c(OS(=O)(=O)O)cc12
- inhibition [3]: > 50%
- Efficacy [2]: 72%
- IC50 [2]: 134 µM

Molecule: CCOC(=O)c1c(C)oc2cc(OCc3cccc(OC(C)C)c3)c(OCc3oc4cc(OC)c(OS(=O)(=O)O)cc4c3C(=O)OCC)cc12
- inhibition [1]: > 50%
- Efficacy [2]: 57%
- IC50 [2]: 2.6 µM

Molecule: CCOC(=O)c1c(C)oc2cc(OCc3cccc(OCOC)c3)c(OS(=O)(=O)O)cc12
- inhibition [3]: > 50%
- Efficacy [2]: 75.9%
- IC50 [2]: 229 µM

Molecule: CCOC(=O)c1c(COc2cc3c(C(=O)OCc4ccc(OCOC)cc4)c(C)oc3cc2OC)oc2cc(OC)c(OS(=O)(=O)O)cc12
- inhibition [1]: > 50%
- Efficacy [2]: 66%
- IC50 [2]: 2.6 µM

Molecule: COc1cc2oc(C)c(C(=O)OCc3ccccc3)c2cc1OS(=O)(=O)O
- inhibition [3]: > 50%
- Efficacy [2]: 95%
- IC50 [2]: 168 µM

Molecule: CCOC(=O)c1c(C)oc2cc(OCC3CCCCC3)c(OCc3oc4cc(OC)c(OS(=O)(=O)O)cc4c3C(=O)OCC)cc12
- inhibition [1]: > 50%
- Efficacy [2]: 63%
- IC50 [2]: 2.6 µM

Molecule: CCOC(=O)c1c(C)oc2cc(OCc3cccc(OCOC)c3)c(OCc3oc4cc(OC)c(OS(=O)(=O)O)cc4c3C(=O)OCC)cc12
- inhibition [1]: > 50%
- Efficacy [2]: 59%
- IC50 [2]: 4 µM

Molecule: CCOC(=O)c1c(C)oc2cc(OC)c(OCc3cccc(S(=O)(=O)O)c3)cc12
- inhibition [3]: > 50%
- Efficacy [2]: 101%
- IC50 [2]: 134 µM

Molecule: CCOC(=O)c1c(C)oc2cc(OCc3ccccc3)c(OCc3oc4cc(OC)c(OS(=O)(=O)O)cc4c3C(=O)OCC)cc12
- inhibition [1]: > 50%
- Efficacy [2]: 57%
- IC50 [2]: 2 µM

Molecule: Prothrombin (Homo sapiens) (from UniProt P00734)
- Km [4]: 8.8 µM
- Km [5]: 10.7 µM
- Vmax [6]: 38.7 mAU/min
- Vmax [7]: 43.8 mAU/min
- Vmax [8]: 30.9 mAU/min
- Vmax [9]: 44.1 mAU/min
- Km [10]: 61 µM
- Km [11]: 8.3 µM
- Km [12]: 7.4 µM
- Km [13]: 9.2 µM
- Vmax [14]: 26.5 mAU/min
- Km [15]: 29.7 µM
- Km [16]: 6.8 µM
- Vmax [17]: 32.5 mAU/min
- Vmax [18]: 23.7 mAU/min

Molecule: CCOC(=O)c1c(C)oc2cc(OCC3CCCCC3)c(OCc3oc4cc(OCC5CCCCC5)c(OS(=O)(=O)O)cc4c3C(=O)OCC)cc12
- inhibition [1]: > 50%
- Efficacy [2]: 93%
- IC50 [2]: 8.7 µM

Molecule: CCOC(=O)c1c(C)oc2cc(Oc3cccc(OS(=O)(=O)O)c3)c(OCc3oc4cc(OC)c(OS(=O)(=O)O)cc4c3C(=O)OCC)cc12
- inhibition [1]: inactive
- IC50 [2]: > 300 µM

Molecule: COC(=O)c1c(C)oc2cc(OCc3cccc(OS(=O)(=O)O)c3)c(OCc3cccc(S(=O)(=O)O)c3)cc12
- inhibition [3]: > 50%
- IC50 [2]: > 500 µM

Molecule: CCOC(=O)c1c(C)oc2cc(OCc3ccc(OCOC)cc3)c(OCc3oc4cc(OC)c(OS(=O)(=O)O)cc4c3C(=O)OCC)cc12
- inhibition [1]: > 50%
- Efficacy [2]: 61%
- IC50 [2]: 3.3 µM

Molecule: CCOC(=O)c1c(C)oc2cc(OS(=O)(=O)O)c(OCc3oc4cc(OC)c(OS(=O)(=O)O)cc4c3C(=O)OCC)cc12
- inhibition [1]: inactive
- IC50 [2]: > 300 µM

Molecule: Cc1oc2cc(OCc3ccccc3)c(OS(=O)(=O)O)cc2c1C(=O)O
- inhibition [3]: > 50%
- IC50 [2]: > 500 µM

Molecule: CCOC(=O)c1c(C)oc2cc(OCc3ccc(OC(C)C)cc3)c(OS(=O)(=O)O)cc12
- inhibition [3]: > 50%
- IC50 [2]: > 500 µM

Molecule: CCOC(=O)c1c(C)oc2cc(OCc3cccc(OC(C)C)c3)c(OS(=O)(=O)O)cc12
- inhibition [3]: > 50%
- IC50 [2]: > 500 µM
